ChEMBL document CHEMBL3272003, “(-)-3-Isothujone, a small nonnitrogenous molecule with antinociceptive activity in mice” (J Med Chem, 1976)
The source made the active and inactive calls. The calls are words filed in the database; no cut-off is given here.

How the values were obtained:
[1] = test system: Mus musculus; assay: Antinociceptive activity in sc dosed male white mouse by hot plate test; type: functional
[2] = test system: Mus musculus; assay: Antinociceptive activity in male white mouse at 20 mg/kg, sc by Nilsen test; type: functional, organism-based; design: dose 20 mg/kg
[3] = test system: Mus musculus; assay: Antinociceptive activity in sc dosed male white mouse by Nilsen test; type: functional
[4] = Toxicity in sc dosed male white mouse; type: organism-based; details: in vivo
Summary of the method: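 LD50 determined in the same male white mouse strain, with the same vehicle and subcutaneous route as the antinociceptive tests. Room temperature was 23 °C. 95% confidence limits were obtained by probit analysis.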

[5] = test system: Mus musculus; assay: Toxicity in male white mouse assessed as induction of convulsions at 50 mg/kg, sc; type: organism-based; design: dose 50 mg/kg, route subcutaneous; details: in vivo
[6] = test system: Mus musculus; assay: Toxicity in male white mouse assessed as induction of convulsions<40 mg/kg, sc; type: organism-based; details: in vivo
[7] = test system: Mus musculus; assay: Antinociceptive activity in male white mouse at 100 mg/kg, sc by hot plate test; type: functional, organism-based; design: dose 100 mg/kg
Summary of the method: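 Hot-plate antinociception test in male white mice, run by the standard method, with the compound given subcutaneously. Room temperature was held at 23 °C during testing.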

[8] = test system: Mus musculus; assay: Antinociceptive activity in male white mouse at 100 mg/kg, sc by Nilsen test; type: functional, organism-based; design: dose 100 mg/kg
[9] = test system: Mus musculus; assay: Toxicity in male white mouse assessed as induction of convulsions at 100 mg/kg, sc; type: organism-based; design: dose 100 mg/kg, route subcutaneous; details: in vivo

CCCCCc1cc(O)c2c(c1)OC(C)(C)[C@@H]1CC=C(C)CC21 (some centres undefined)
ED50 [1]: 8.8 mg/kg
Activity [2]: inactive

CN1CC[C@]23c4c5ccc(O)c4O[C@H]2[C@@H](O)C=C[C@H]3[C@H]1C5.CN1CC[C@]23c4c5ccc(O)c4O[C@H]2[C@@H](O)C=C[C@H]3[C@H]1C5.O=S(=O)(O)O
ED50 [1]: 1.2 mg/kg
ED50 [3]: 0.8 mg/kg

CC(C)[C@]12C[C@@H](O)[C@H](C)[C@H]1C2
ED50 [1]: 33.3 mg/kg

CC(C)[C@]12CC(=O)[C@H](C)[C@H]1C2
ED50 [1]: 6.5 mg/kg
ED50 [3]: 14.1 mg/kg
LD50 [4]: 87.5 mg/kg
Activity [5]: Toxic
Activity [6]: Non-toxic

COc1ccc2c3c1O[C@H]1[C@@H](O)C=C[C@H]4[C@@H](C2)N(C)CC[C@@]341.Cl
ED50 [1]: 7.5 mg/kg
ED50 [3]: 4.5 mg/kg
LD50 [4]: 270 mg/kg

CC1C(=O)C[C@]2(C(C)C)C[C@H]12 (mixture of isomers)
ED50 [1]: 16.7 mg/kg
LD50 [4]: 134 mg/kg

CCC(=O)C(CC(C)N(C)C)(c1ccccc1)c1ccccc1 (racemic) [METHADONE]
ED50 [1]: 0.8 mg/kg
LD50 [4]: 44 mg/kg

CC(C)[C@]12CC(=O)[C@@H](C)[C@H]1C2
Activity [7]: Active
Activity [8]: Active
LD50 [4]: 442 mg/kg
Activity [9]: Toxic

CCCCCc1cc(O)c2c(c1)OC(C)(C)[C@@H]1CCC(C)=C[C@@H]21 [DRONABINOL]
ED50 [1]: 9.6 mg/kg

CCCCCc1cc(O)c2c(c1)OC(C)(C)C1CC=C(CO)CC21 (centres undefined)
ED50 [1]: 1.9 mg/kg
ED50 [3]: 5.4 mg/kg
